RBBP9 inhibitor: blocks human serine hydrolase RBBP9 | O75884 | recombinant RBBP9, FP-Rh probe fluorescence polarization | inhibition, % at 7.94 µM | 0.2% of 220,000 active | AID 1515;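 active means inhibition above the campaign mean of all tested compounds plus 3 SD, cut at about 14% in these data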
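Test system: recombinant human RBBP9; Timing: 30 min then 45 min, 25 °C; Detection: fluorescence polarization; Control set: RBBP9 with DMSO as uninhibited control, no-protein wells as full inhibition; Compound dosing: one concentration, 7.94 µM nominal, 0.794% DMSO; Probe or stimulus: FP-Rh activity-based probe, 375 nM before mixing.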
ROMK primary: modulators of human ROMK potassium channel; Tet-inducible ROMK, thallium flux fluorescence; actives lie on both sides; B-score at 10 µM; 2% of 130,000 active;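 active means signal ratio slope over the read window, or its plate-corrected B-score, at least 3 SD from the plate mean, either direction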;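 further: B-score of the F/F0 ratio slope over 7 to 12 s after thallium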
Cl transport mod: modulates chloride dependent transport by human KCC2; Q9H2X9; KCC2 cells, thallium flux FluoZin-2 fluorescence; B-score of Tl+ flux slope (higher = more flux/activation; lower = inhibition) at 10 µM; 2.2% of 190,000 active; AID 1456;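 active means thallium flux slope and its plate-corrected score both differing from the plate sample mean at a set confidence after two filtering rounds, in either direction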;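 further: slope of fluorescence scaled to starting intensity during 10 to 20 s after thallium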
NCF1 inh: inhibitors of human p47phox binding | 0.53% of 220,000 active | P14598 | AID 1274 | p47phox/p22phox peptide binding, fluorescence polarization, 2 h | inhibition, % at 24.7 µM;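 active means inhibition above about 30%, limit read from the data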
Target sequence (P14598 whole entry, looked up): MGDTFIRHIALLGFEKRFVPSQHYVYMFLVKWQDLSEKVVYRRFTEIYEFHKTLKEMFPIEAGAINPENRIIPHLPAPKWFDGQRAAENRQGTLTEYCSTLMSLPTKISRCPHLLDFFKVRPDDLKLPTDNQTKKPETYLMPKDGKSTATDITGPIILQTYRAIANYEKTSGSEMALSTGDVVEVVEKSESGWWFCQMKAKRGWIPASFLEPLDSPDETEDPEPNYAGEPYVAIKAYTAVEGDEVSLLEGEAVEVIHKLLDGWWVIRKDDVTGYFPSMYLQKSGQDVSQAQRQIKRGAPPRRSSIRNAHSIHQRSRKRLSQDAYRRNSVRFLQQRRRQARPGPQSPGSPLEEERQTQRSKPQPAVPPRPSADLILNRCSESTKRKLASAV
WT yeast gro inh: growth inhibition of WT yeast, mitochondrial fusion screen; mitochondrial fusion phenotypic screen, WT strain; inhibition, % at 10 µM; 2.1% of 190,000 active; AID 1362; in the data active means inhibition above about 58%; tested in S. cerevisiae
14-3-3 Bad inh: disrupts binding of bovine 14-3-3 zeta to phospho-Bad peptide; 0.71% of 220,000 active; P63103; AID 781; TR-FRET 14-3-3zeta/Dy647-pBad peptide displacement, 1 h; inhibition, % at 21.7 µM;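 active means inhibition above about 70%, limit read from the data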
Target sequence (P63103 whole entry, looked up): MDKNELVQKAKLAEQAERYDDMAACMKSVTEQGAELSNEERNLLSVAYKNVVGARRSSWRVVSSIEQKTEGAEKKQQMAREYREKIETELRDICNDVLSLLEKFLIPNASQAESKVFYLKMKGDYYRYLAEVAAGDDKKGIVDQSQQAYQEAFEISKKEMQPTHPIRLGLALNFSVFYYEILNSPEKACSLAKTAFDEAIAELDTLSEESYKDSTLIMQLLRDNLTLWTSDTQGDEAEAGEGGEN
ROMK retest: human ROMK channel modulation, retest confirmation | ROMK thallium flux, fluorescence ratio; hits give low values | shares compounds with ROMK primary | 54% of 3,000 active | normalized thallium flux (F/F0 slope) at 10 µM;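 active means Flux at 10 µM at least 3 SD below or above vehicle control mean in one or both replicates; inconclusive means no clear call, values can overlap the other calls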
A number is an active result; . = inactive; ? = inconclusive; / = no result given. In the library only some 5.8% were active in any assay of this set; here they are far more common.

SMILES	RBBP9 inhibitor	ROMK primary	Cl transport mod	NCF1 inh	WT yeast gro inh	14-3-3 Bad inh	ROMK retest
CCN(CCCNC(=O)COc1cc(=O)n(C)c2ccccc12)c1ccccc1	.	.	.	.	.	.	/
Cc1ccc(SCCN)cc1C	.	-2.96	.	/	.	.	0.0675
N=c1n(Cc2ccc(Cl)cc2)c2ccccc2n1CC(O)COc1ccccc1 (stereo not drawn)	.	-4.2	.	.	.	.	0.054
CO/N=C/c1cccn1-c1nccc(N(C)C)c1C#N	.	.	.	.	.	.	/
Cc1nn(-c2ccccc2)c(Cl)c1/C=C(\C#N)C(=O)NC(C)C	.	/	.	.	.	.	0.038
COc1cc(CN2CCCC(C(=O)c3ccc4c5c(cccc35)CC4)C2)cc(OC)c1O (stereo not drawn)	.	.	.	.	.	.	/
CCOC(=O)Cn1cc(C#N)c2ccccc21	.	.	.	.	.	.	/
CCCn1c(SCC(=O)Nc2ccccc2C(=O)OC)nc2c1c(=O)n(C)c(=O)n2C	.	/	.	.	.	.	/
O=C(C1CCCN(S(=O)(=O)c2cccc3nonc23)C1)N1CCN(c2ccccc2Cl)CC1 (stereo not drawn)	.	.	.	.	.	.	/
CC(=O)CSc1nc2ccccc2s1	.	/	.	.	.	.	/
CCOC(=O)C1=C(N)OC(CCl)=C(C#N)C1c1ccsc1 (stereo not drawn)	.	-3.5	.	.	.	.	0.06
CCN(CC)c1ccc(C(=O)OCC(=O)N(C(C)C)C(C)C)cc1	.	.	.	.	.	.	/
O=C(Nc1nc2n(n1)C(c1ccccc1)C=C(c1ccccc1)N2)c1ccco1 (stereo not drawn)	.	/	.	.	.	.	0.0655
CC(NC(=O)C1CCC(CNc2c(N3CCCCC3)c(=O)c2=O)CC1)c1ccccc1 (stereo not drawn)	.	/	.	.	/	.	/
CCN1CCN(C(=O)c2ccc3c(c2)S(=O)(=O)c2ccccc2C3=O)CC1	.	1.5	.	.	.	.	.
COc1cc(/C=C(\C#N)c2nc(-c3cc4ccccc4oc3=O)cs2)ccc1O	.	.	.	.	.	.	/
Cc1ccc2[nH]cc(C(=O)CCl)c2c1	.	-4.2	.	.	.	.	0.055
COc1cc(C2=NC(CO)(CO)CO2)cc(OC)c1OC	.	.	.	.	.	.	/
CC(C)NC(=O)c1cc2cc([N+](=O)[O-])ccc2s1	.	/	.	.	.	.	/
Cc1ccc(C2CC(c3cccs3)=NN2C(=O)c2ccco2)o1 (stereo not drawn)	.	-5.5	.	.	.	.	?
O=C(CSc1ncc(-c2ccccc2)[nH]1)Nc1cccc(O)c1	.	.	.	.	.	.	/
CN1\C(=C/C=C/C=C/C=[N+](C)C)C(C)(C)c2ccccc21	.	-3.59	/	.	92.2	.	0.0513
Cc1ccc(-c2nc3c(c(=O)[nH]c(=O)n3Cc3ccccc3)n2C)s1	.	.	.	.	/	.	/
N#Cc1c(NCCN)nc(-c2ccccc2)c2c1CCCC2	.	-4	/	42	.	.	0.05
C/C(=N\OCc1ccccc1)c1c(O)cc(C(C)C)n(-c2ccccc2)c1=O	.	.	.	.	.	.	/
SMILES	RBBP9 inhibitor	ROMK primary	Cl transport mod	NCF1 inh	WT yeast gro inh	14-3-3 Bad inh	ROMK retest
CC1=CC(C)(C)N(S(=O)(=O)c2ccc(C)cc2)c2ccccc21	.	3.2	.	.	.	.	.
Cc1ccc(/C(=N\O)c2oc3c(C)c4oc(=O)cc(C)c4cc3c2C)cc1	.	2.9	.	.	70	.	0.11
O=C(N/N=C/c1ccc2c(c1)OCO2)c1cc2ccccc2o1	.	/	.	.	/	.	/
Cc1ccc(C(NC(=O)C(C)C)c2cc([N+](=O)[O-])c3cccnc3c2O)cc1 (stereo not drawn)	.	3.3	.	.	.	.	.
CCOC(=O)c1c(C)n(C)c2ccc(OCC(O)Cn3nc(C)cc3C)cc12 (stereo not drawn)	.	/	.	.	.	.	0.067
CCCOP(=O)(OCCC)C(Nc1ccc(C(=O)O)cc1)c1ccccc1 (stereo not drawn)	.	.	.	.	.	.	/
O=C(c1cc(COc2c(F)cccc2F)on1)N1CCC(c2ccccc2Cl)C1 (stereo not drawn)	.	.	/	.	.	.	/
Cc1ccc(NC(=O)CSc2nnc3n2CCCCC3)cc1	.	/	.	.	.	.	/
CCOc1ccc(NS(=O)(=O)c2ccc(C)c(C(=O)NCCCn3ccnc3)c2)cc1	.	.	.	.	.	.	/
CN1CCC(N(C)C(=O)/C(C#N)=C/c2ccc(OC(F)F)cc2)CC1	.	/	.	.	/	.	0.046
CCCCCOc1ccc(Br)cc1CSC(=N)N	.	/	.	.	65	.	0.042
Cc1cccc(OCC(O)Cn2c(=N)n(CCN3CCCCC3)c3ccccc32)c1 (stereo not drawn)	.	-7.6	/	.	.	.	0.049
O=P(OC1CCCCC1)(OC1CCCCC1)C(Nc1ccccc1)c1cccnc1 (stereo not drawn)	.	/	.	.	/	.	?
O=C(O)c1cccc(NS(=O)(=O)/C=C/c2ccccc2)c1	.	/	.	.	.	.	/
Cc1ccccc1OCC(=O)NC(=S)Nc1ccc2c3c(cccc13)CC2	.	/	.	.	.	.	/
O=C1OC(/C=C/c2ccc(Cl)cc2Cl)=NC/1=C\c1cccs1	.	-2.94	.	.	.	.	0.059
Cc1nc2ccccc2n1C1CCN(C(=O)Nc2ccccc2)CC1	.	.	/	.	.	.	/
CCCCC1CCC(c2nc(-c3cccnc3)no2)CC1 (stereo not drawn)	.	/	.	.	68	.	.
CSc1cccc(NC(=O)C2(S(=O)(=O)c3ccc(C)cc3)CC2)c1	.	/	.	.	.	.	/
COc1nc2c(c(-c3cc(Br)cs3)c1C#N)Cc1ccccc1-2	.	/	.	.	/	.	/
CSc1ccc(CN2CCN(Cc3ccc([N+](=O)[O-])cc3)CC2)cc1	.	-3.86	/	.	.	.	0.0545
Cc1c(CN(C)C(=O)/C=C/c2ccc([N+](=O)[O-])cc2)cnn1C	.	/	.	.	.	.	/
Cc1ccc(C2CC(=O)NC(SCc3ccccc3)=C2C#N)cc1 (stereo not drawn)	.	/	.	.	.	.	0.066
Cc1cccc(OCc2n[nH]c(=S)n2-c2ccccc2)c1	.	.	.	.	.	.	/
COC(=O)Cc1ccc(NC(=S)NCCSc2ccc(Cl)cc2)cc1	.	/	.	.	/	.	/
CC1=CC(C)(C)N(C(=O)CNC2CCCC2)c2cc(C)ccc21	.	-4	.	.	.	.	0.05

High-throughput results: PubChem BioAssay, several laboratories
